Assay results reported in ChEMBL document CHEMBL1142492 (J Med Chem, 2008).

Assays:
[1] = target: Cyclin-dependent kinase 9 (Homo sapiens) (UniProt P50750); assay: Inhibition of CDK9 at 3 uM
[2] = target: Adenosine receptor A2a (Homo sapiens) (UniProt P29274); assay: Inhibition of human adenosine A2A receptor at 3 uM
Summary of the method: (§1)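 Counter-screen binding/enzyme panel at single 3 μM, n=2; results as percent inhibition. Species per target as listed (rat NMDA, GABAA sites; human receptors, transporters; rabbit ACE).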

[3] = target: Myosin-IIIb (Homo sapiens) (UniProt Q8WXR4); assay: Inhibition of MYO3B at 3 uM
[4] = target: D(1A) dopamine receptor (Homo sapiens) (UniProt P21728); assay: Inhibition of human dopamine D1 receptor at 3 uM
Sequence of D(1A) dopamine receptor (Homo sapiens) (P21728 whole entry): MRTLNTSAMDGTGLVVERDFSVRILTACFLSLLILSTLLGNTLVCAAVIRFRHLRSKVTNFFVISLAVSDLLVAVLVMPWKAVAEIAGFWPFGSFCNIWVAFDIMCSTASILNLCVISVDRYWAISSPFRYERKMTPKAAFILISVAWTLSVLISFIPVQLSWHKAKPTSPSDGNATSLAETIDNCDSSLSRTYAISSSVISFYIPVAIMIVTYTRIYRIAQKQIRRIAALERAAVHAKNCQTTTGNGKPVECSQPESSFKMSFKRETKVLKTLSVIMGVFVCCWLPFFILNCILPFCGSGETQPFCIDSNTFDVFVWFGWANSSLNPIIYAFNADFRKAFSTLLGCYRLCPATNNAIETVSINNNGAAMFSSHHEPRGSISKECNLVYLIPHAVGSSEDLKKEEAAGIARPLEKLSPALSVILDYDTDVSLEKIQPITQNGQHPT

Homo sapiens [5] = species: Homo sapiens; conditions: 3 uM
[6] = target: Leukocyte tyrosine kinase receptor (Homo sapiens) (UniProt P29376); assay: Inhibition of LTK at 3 uM
[7] = target: Tyrosine-protein kinase ABL1 (Homo sapiens) (UniProt P00519); assay: Inhibition of ABL1 at 3 uM
Sequence of Tyrosine-protein kinase ABL1 (Homo sapiens) (P00519 whole entry): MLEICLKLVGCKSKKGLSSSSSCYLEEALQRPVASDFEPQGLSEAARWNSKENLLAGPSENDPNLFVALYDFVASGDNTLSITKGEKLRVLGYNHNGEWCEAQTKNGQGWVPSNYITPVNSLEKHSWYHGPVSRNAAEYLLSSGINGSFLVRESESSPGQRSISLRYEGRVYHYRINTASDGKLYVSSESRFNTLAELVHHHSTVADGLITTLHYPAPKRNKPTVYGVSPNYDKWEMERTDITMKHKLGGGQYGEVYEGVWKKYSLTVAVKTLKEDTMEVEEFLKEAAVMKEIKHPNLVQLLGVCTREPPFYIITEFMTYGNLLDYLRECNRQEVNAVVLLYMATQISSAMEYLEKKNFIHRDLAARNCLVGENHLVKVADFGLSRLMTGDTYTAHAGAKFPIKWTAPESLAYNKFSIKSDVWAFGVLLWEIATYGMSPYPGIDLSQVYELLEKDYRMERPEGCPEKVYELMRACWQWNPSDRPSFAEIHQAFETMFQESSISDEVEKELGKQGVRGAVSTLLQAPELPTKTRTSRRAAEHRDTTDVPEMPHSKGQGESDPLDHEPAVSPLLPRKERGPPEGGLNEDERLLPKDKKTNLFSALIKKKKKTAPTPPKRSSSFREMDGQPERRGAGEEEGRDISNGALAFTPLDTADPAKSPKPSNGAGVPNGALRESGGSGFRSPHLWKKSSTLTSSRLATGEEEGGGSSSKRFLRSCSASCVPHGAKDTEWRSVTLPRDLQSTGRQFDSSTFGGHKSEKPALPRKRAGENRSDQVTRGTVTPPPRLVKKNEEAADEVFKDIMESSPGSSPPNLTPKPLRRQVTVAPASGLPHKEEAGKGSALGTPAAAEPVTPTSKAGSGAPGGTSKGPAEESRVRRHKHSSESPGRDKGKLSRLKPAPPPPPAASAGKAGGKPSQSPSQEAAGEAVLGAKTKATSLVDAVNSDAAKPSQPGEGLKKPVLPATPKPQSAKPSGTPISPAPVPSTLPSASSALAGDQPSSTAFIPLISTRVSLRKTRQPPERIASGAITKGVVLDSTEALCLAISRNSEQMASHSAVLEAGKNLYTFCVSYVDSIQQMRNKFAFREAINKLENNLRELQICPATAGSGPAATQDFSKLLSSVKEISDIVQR

[8] = test system: Epidermal growth factor receptor (Homo sapiens), P00533 [L861Q]; assay: Inhibition of EGFR L861Q mutant at 3 uM; format: protein assay
Summary of the method: (§2)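 Single-concentration kinase panel scoring: each value is the percentage of enzyme activity remaining relative to a DMSO-only control. An activity statistically indistinct from DMSO control was scored "no hit".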

[9] = target: Serine/threonine-protein kinase RIO3 (Homo sapiens) (UniProt O14730); assay: Inhibition of RIOK3 at 3 uM
Homo sapiens [10] = species: Homo sapiens; conditions: 3 uM; remark: listed apart in the source
[11] = test system: Epidermal growth factor receptor (Homo sapiens), P00533 [G719C]; assay: Inhibition of EGFR G719C mutant at 3 uM; format: protein assay
Sequence of Epidermal growth factor receptor (Homo sapiens), P00533 [G719C] (P00533 whole entry G719C): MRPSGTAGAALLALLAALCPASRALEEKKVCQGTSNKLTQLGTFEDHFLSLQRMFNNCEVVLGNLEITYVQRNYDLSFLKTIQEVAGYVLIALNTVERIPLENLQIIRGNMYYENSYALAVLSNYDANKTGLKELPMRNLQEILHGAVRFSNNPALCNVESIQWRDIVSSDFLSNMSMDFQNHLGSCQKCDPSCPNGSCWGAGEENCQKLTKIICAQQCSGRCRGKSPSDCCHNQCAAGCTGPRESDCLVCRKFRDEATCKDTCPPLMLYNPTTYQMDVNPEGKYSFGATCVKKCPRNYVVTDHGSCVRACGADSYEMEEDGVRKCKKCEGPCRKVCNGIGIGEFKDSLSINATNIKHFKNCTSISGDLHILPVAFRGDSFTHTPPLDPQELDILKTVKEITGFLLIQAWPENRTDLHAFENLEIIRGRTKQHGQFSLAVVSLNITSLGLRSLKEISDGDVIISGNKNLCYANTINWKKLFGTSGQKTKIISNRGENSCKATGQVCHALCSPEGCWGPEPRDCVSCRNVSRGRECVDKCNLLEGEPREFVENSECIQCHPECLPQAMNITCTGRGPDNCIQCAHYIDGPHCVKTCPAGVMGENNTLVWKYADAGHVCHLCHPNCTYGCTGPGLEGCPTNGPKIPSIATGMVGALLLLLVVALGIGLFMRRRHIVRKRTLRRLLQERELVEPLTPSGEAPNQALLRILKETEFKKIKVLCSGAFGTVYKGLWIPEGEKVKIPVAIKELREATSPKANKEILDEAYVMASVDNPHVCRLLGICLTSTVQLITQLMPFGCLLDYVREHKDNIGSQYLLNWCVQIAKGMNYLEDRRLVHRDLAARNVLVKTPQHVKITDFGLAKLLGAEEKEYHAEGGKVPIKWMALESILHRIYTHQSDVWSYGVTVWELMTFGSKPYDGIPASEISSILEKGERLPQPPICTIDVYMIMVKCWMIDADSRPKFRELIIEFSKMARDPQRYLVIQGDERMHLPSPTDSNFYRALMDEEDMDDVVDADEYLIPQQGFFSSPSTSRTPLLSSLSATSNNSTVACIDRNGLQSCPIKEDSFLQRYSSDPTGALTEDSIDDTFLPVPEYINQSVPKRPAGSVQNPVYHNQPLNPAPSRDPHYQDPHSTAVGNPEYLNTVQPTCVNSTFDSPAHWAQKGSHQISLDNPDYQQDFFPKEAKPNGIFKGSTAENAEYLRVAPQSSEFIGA

[12] = target: Kappa-type opioid receptor (Homo sapiens) (UniProt P41145); assay: Inhibition of human kappa opioid receptor at 3 uM
[13] = target: Aurora kinase B (Homo sapiens) (UniProt Q96GD4); assay: Inhibition of AURKB at 3 uM
Sequence of Aurora kinase B (Homo sapiens) (Q96GD4 whole entry): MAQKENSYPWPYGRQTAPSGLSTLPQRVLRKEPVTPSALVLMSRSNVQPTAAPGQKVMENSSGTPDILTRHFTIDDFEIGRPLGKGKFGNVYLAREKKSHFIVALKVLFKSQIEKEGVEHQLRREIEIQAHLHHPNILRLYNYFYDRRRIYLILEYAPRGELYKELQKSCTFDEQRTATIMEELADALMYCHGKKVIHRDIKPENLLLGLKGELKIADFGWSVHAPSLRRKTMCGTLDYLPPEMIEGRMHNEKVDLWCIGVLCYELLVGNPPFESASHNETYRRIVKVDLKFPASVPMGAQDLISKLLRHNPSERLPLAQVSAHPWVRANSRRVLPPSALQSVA

[14] = target: Rho-associated protein kinase 2 (Homo sapiens, UniProt O75116); assay: Inhibition of ROCK2 at 3 uM
[15] = test system: Mast/stem cell growth factor receptor Kit (Homo sapiens), P10721 [V559D,T670I]; assay: Inhibition of KIT V559D,T670I mutant at 3 uM
[16] = target: Inhibitor of nuclear factor kappa-B kinase subunit alpha (Homo sapiens) (UniProt O15111); assay: Inhibition of IKK-alpha at 3 uM
Sequence of Inhibitor of nuclear factor kappa-B kinase subunit alpha (Homo sapiens) (O15111 whole entry): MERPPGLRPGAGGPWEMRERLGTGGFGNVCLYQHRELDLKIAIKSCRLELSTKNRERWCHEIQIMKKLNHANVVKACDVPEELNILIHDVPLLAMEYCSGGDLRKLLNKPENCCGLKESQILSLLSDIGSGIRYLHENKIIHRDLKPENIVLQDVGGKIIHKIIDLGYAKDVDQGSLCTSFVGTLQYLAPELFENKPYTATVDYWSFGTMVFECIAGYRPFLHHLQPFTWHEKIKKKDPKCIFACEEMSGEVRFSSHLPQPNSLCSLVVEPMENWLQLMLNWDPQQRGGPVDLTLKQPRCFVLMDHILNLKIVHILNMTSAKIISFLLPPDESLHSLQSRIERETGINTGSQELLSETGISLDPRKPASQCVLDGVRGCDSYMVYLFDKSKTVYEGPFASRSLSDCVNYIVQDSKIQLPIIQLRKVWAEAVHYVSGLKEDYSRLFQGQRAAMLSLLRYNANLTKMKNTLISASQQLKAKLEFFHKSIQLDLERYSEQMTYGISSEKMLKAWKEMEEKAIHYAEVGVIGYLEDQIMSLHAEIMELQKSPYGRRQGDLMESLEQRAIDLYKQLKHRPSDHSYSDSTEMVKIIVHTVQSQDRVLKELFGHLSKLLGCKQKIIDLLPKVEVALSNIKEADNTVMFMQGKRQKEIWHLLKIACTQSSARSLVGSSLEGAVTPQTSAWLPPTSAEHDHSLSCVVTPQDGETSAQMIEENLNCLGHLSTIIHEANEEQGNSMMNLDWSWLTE

[17] = target: Muscarinic acetylcholine receptor M2 (Homo sapiens) (UniProt P08172); assay: Inhibition of human muscarinic M2 receptor at 3 uM; summary of the method: as §1
[18] = target: Serine/threonine-protein kinase Nek5 (Homo sapiens) (UniProt Q6P3R8); assay: Inhibition of NEK5 at 3 uM
[19] = target: Pyroglutamylated RF-amide peptide receptor (Homo sapiens) (UniProt Q96P65); assay: Inhibition of human GPR103 at 3 uM; summary of the method: as §1
[20] = target: Phosphatidylinositol 4,5-bisphosphate 3-kinase catalytic subunit gamma isoform (Homo sapiens) (UniProt P48736); assay: Inhibition of PIK3CG at 3 uM
[21] = target: 3-phosphoinositide-dependent protein kinase 1 (Homo sapiens) (UniProt O15530); assay: Inhibition of PDPK1 at 3 uM
[22] = target: Mitogen-activated protein kinase 7 (Homo sapiens) (UniProt Q13164); assay: Inhibition of ERK5 at 3 uM; summary of the method: as §2
[23] = target: Protein kinase C epsilon type (Homo sapiens) (UniProt Q02156); assay: Inhibition of PRKCE at 3 uM
[24] = target: Serine/threonine-protein kinase Chk2 (Homo sapiens) (UniProt O96017); assay: Inhibition of CHEK2 at 3 uM
[25] = target: Sodium-dependent serotonin transporter (Homo sapiens) (UniProt P31645); assay: Inhibition of human SERT at 3 uM
[26] = test system: Tyrosine-protein kinase ABL1 (Homo sapiens), P00519 [E255K]; assay: Inhibition of ABL1E255K mutant at 3 uM
Sequence of Tyrosine-protein kinase ABL1 (Homo sapiens), P00519 [E255K] (P00519 whole entry E255K): as the sequence (P00519 whole entry) above, with E255K counted along it

[27] = target: TGF-beta receptor type-2 (Homo sapiens) (UniProt P37173); assay: Inhibition of TGFBR2 at 3 uM
Rattus norvegicus = species: Rattus norvegicus; conditions: 3 uM
[28] = target: Tyrosine-protein kinase TXK (Homo sapiens) (UniProt P42681); assay: Inhibition of TXK at 3 uM
[29] = target: SRSF protein kinase 1 (Homo sapiens) (UniProt Q96SB4); assay: Inhibition of SRPK1 at 3 uM
[30] = target: Sodium-dependent dopamine transporter (Homo sapiens) (UniProt Q01959); assay: Inhibition of human DAT at 3 uM; summary of the method: as §1
Sequence of Sodium-dependent dopamine transporter (Homo sapiens) (Q01959 whole entry): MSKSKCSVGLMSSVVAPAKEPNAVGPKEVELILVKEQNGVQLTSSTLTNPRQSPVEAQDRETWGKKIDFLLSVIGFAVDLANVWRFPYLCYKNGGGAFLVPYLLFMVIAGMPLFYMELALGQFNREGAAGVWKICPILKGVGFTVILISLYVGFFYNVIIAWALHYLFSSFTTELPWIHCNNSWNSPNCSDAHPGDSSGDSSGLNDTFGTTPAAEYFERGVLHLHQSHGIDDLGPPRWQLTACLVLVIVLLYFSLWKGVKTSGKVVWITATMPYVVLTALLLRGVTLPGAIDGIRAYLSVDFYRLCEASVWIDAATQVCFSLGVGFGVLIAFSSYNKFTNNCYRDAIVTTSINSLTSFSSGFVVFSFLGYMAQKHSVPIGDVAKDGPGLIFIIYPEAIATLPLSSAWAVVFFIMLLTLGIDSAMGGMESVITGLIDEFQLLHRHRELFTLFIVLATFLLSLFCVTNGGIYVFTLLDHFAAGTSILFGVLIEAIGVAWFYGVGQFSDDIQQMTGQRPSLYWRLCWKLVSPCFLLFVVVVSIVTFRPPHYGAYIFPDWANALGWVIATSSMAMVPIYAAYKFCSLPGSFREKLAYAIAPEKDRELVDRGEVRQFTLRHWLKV

[31] = target: Serine/threonine-protein kinase 35 (Homo sapiens) (UniProt Q8TDR2); assay: Inhibition of STK35 at 3 uM
CYP2C9 = CYP2C9 (Homo sapiens, UniProt P11712); assay: Inhibition of human CYP2C9 at 10 uM; format: ADME
[32] = target: Insulin receptor (Homo sapiens) (UniProt P06213); assay: Inhibition of INSR at 3 uM
[33] = target: Serine/threonine-protein kinase PAK 2 (Homo sapiens) (UniProt Q13177); assay: Inhibition of PAK2 at 3 uM
[34] = target: Cyclin-dependent kinase 7 (Homo sapiens) (UniProt P50613); assay: Inhibition of CDK7 at 3 uM
[35] = target: Myosin light chain kinase family member 4 (Homo sapiens) (UniProt Q86YV6); assay: Inhibition of SgK085 at 3 uM
[36] = target: Activated CDC42 kinase 1 (Homo sapiens) (UniProt Q07912); assay: Inhibition of TNK2 at 3 uM
[37] = target: Serine/threonine-protein kinase MARK2 (Homo sapiens) (UniProt Q7KZI7); assay: Inhibition of MARK2 at 3 uM
[38] = target: Activin receptor type-1B (Homo sapiens) (UniProt P36896); assay: Inhibition of ACVR1B at 3 uM
[39] = target: Androgen receptor (Rattus norvegicus) (UniProt P15207); assay: Inhibition of rat androgen receptor at 3 uM
[40] = target: Beta-1 adrenergic receptor (Homo sapiens) (UniProt P08588); assay: Inhibition of human adrenergic beta-1 receptor at 3 uM; summary of the method: as §1
[41] = target: Aurora kinase A (Homo sapiens) (UniProt O14965); assay: Inhibition of AURKA at 3 uM
[42] = target: Tyrosine-protein kinase Lck (Homo sapiens) (UniProt P06239); assay: Inhibition of LCK at 3 uM
[43] = target: Bone morphogenetic protein receptor type-1B (Homo sapiens) (UniProt O00238); assay: Inhibition of BMPR1B at 3 uM
[44] = target: Phosphorylase b kinase gamma catalytic chain, liver/testis isoform (Homo sapiens) (UniProt P15735); assay: Inhibition of PHKG2 at 3 uM
[45] = target: cAMP-dependent protein kinase catalytic subunit alpha (Homo sapiens) (UniProt P17612); assay: Inhibition of PKAC-alpha at 3 uM

Sequence of Adenosine receptor A2a (Homo sapiens) (P29274 whole entry): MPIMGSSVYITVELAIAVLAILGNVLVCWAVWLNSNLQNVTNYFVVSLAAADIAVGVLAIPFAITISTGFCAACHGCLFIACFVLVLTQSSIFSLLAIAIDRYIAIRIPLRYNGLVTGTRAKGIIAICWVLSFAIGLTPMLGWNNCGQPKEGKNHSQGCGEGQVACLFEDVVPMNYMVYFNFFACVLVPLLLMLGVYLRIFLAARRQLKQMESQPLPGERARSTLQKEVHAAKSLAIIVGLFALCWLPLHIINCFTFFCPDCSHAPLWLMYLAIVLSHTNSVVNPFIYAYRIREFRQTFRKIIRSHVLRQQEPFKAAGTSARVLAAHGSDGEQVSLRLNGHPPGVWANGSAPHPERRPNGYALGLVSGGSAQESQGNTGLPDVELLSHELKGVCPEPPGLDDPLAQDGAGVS

CN(C)CCOc1cc(-c2cn[nH]c2)ccc1NC(=O)C1COc2ccccc2O1 (configuration not stated) [SR-3677]
99.6%: inhibition [14]
3%: inhibition [25]
0%: inhibition (Rattus norvegicus)
5%: inhibition [2]
7%: inhibition (Homo sapiens [10])
4%: inhibition [17]
12%: inhibition (Homo sapiens [5])
-7%: inhibition [12]
< 10%: inhibition [1] | inhibition [3] | inhibition [6] | inhibition [7] | inhibition [8] | inhibition [9] | inhibition [11] | inhibition [13] | inhibition [15] | inhibition [16] | inhibition [18] | inhibition [20] | inhibition [21] | inhibition [22] | inhibition [23] | inhibition [24] | inhibition [26] | inhibition [27] | inhibition [28] | inhibition [29] | inhibition [31] | inhibition [32] | inhibition [33] | inhibition [34] | inhibition [35] | inhibition [36] | inhibition [37] | inhibition [38] | inhibition [41] | inhibition [42] | inhibition [43] | inhibition [44] | inhibition [45]
43%: inhibition [40]
80%: inhibition at 10 µM (CYP2C9)
25%: inhibition [19]
17%: inhibition [4]
10%: inhibition [39]
37%: inhibition [30]
